Data on one molecule can be found in ChEMBL document CHEMBL3576845, “Discovery of Novel Multiacting Topoisomerase I/II and Histone Deacetylase Inhibitors” (ACS Med Chem Lett, 2015).

Test [1] concerns HCT-116. The test is described as follows: Induction of apoptosis in human HCT116 cells assessed as early apoptotic cells at 5 uM after 24 hrs by annexin V-FITC/propidium iodide staining-based flow cytometric analysis (reference value: 2.27%). The class given is functional. On the technique in general: In flow cytometry, cells or beads pass a laser one at a time.
The target in test [2] is T1, DNA topoisomerase 1 (Homo sapiens) (UniProt P11387).
T1 sequence (whole entry): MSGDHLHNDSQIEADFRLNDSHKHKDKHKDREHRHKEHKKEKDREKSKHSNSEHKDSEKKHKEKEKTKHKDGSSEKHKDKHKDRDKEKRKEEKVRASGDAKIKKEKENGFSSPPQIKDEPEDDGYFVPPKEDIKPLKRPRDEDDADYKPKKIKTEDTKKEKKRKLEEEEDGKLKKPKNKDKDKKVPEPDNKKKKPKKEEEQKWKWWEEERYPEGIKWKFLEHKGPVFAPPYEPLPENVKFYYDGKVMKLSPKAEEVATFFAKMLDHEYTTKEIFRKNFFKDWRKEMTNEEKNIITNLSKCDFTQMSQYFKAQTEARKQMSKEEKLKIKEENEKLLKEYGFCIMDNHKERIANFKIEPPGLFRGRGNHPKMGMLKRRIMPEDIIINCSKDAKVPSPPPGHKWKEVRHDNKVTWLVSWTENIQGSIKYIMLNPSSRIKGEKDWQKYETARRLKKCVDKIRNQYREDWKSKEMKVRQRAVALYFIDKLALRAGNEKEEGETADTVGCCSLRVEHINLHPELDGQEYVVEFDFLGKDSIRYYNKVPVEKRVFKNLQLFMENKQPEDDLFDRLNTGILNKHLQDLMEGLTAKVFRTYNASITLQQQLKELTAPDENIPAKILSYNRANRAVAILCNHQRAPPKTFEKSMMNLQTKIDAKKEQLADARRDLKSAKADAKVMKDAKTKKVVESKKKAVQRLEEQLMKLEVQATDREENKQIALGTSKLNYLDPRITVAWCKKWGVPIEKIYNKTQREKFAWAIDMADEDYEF
As to the kind of experiment: Inhibition of topoisomerase1 (unknown origin)-mediated pBR322 DNA relaxation at 50 uM after 15 mins by agarose gel electrophoresis. Summed up: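 Relaxation of supercoiled pBR322 plasmid by purified Top1 with compound at 50 μM; camptothecin 50 μM as reference; DNA-only and DNA + enzyme lanes as controls; gel read-out; repeated 3 times.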

Test [3] concerns the target DNA topoisomerase 2-alpha (Homo sapiens) (UniProt P11388). The test is described as follows: Inhibition of topoisomerase-2alpha (unknown origin)-mediated pBR322 DNA relaxation at 50 uM after 30 mins by agarose gel electrophoresis. The essentials: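 Purified Top2α relaxation of supercoiled pBR322 plasmid with compound at 50 μM; etoposide 50 μM as reference; DNA-only and DNA + enzyme lanes as controls; gel read-out; repeated 3 times.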

The next test deals with T2, Histone deacetylase 8 (Homo sapiens, UniProt Q9BY41).
T2 sequence (Q9BY41 whole entry): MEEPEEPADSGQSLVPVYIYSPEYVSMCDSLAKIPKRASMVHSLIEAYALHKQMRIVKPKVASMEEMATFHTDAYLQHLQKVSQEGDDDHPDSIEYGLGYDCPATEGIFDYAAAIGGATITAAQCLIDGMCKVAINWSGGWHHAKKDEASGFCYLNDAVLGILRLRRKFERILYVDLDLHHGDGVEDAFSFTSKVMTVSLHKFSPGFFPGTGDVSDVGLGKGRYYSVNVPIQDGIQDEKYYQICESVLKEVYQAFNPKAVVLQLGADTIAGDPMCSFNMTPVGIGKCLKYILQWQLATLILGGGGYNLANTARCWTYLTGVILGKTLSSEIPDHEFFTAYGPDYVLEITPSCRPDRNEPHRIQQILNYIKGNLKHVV
The test is described as follows: Inhibition of recombinant C-terminal His-tagged full length human HDAC8 expressed in baculovirus infected insect Sf9 cells using fluorogenic HDAC class 2a substrate after 30 mins by fluorescence assay.

In test [4] the test system is HCT-116. As to the kind of experiment: Induction of apoptosis in human HCT116 cells assessed as late apoptotic cells at 5 uM after 24 hrs by annexin V-FITC/propidium iodide staining-based flow cytometric analysis (reference value: 1.05%). The class given is functional.
Test [5] deals with HCT-116. The test is described as follows: Induction of apoptosis in human HCT116 cells assessed as necrotic cells at 5 uM after 24 hrs by annexin V-FITC/propidium iodide staining-based flow cytometric analysis (reference value: 8%). The class given is functional.
The target in test [6] is Histone deacetylase (Homo sapiens) (UniProt Q13547+O15379+Q9UBN7+Q92769+Q9UQL6+Q8WUI4+Q9BY41+Q96DB2+P56524+Q9UKV0+Q969S8). The test is described as follows: Inhibition of HDAC in human HCT116 cells assessed as induction of histone H3 hyperacetylation at 2.5 to 5 uM after 24 to 48 hrs by Western blot analysis. The class given is cell-based. The following applies: HCT-116. Summed up:
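HCT116 cells treated 24 h with compound at 2.5 or 5 μM alongside an untreated control; lysates probed by Western blot for acetylated histone H3.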
On the technique in general: In western blotting, separated proteins are transferred to a membrane and probed.

The structures appear in SMILES notation. Active and inactive are the calls of the source. The calls are words filed in the database; no cut-off is given here.

DNA topoisomerase 2-alpha (Homo sapiens), sequence (P11388 whole entry): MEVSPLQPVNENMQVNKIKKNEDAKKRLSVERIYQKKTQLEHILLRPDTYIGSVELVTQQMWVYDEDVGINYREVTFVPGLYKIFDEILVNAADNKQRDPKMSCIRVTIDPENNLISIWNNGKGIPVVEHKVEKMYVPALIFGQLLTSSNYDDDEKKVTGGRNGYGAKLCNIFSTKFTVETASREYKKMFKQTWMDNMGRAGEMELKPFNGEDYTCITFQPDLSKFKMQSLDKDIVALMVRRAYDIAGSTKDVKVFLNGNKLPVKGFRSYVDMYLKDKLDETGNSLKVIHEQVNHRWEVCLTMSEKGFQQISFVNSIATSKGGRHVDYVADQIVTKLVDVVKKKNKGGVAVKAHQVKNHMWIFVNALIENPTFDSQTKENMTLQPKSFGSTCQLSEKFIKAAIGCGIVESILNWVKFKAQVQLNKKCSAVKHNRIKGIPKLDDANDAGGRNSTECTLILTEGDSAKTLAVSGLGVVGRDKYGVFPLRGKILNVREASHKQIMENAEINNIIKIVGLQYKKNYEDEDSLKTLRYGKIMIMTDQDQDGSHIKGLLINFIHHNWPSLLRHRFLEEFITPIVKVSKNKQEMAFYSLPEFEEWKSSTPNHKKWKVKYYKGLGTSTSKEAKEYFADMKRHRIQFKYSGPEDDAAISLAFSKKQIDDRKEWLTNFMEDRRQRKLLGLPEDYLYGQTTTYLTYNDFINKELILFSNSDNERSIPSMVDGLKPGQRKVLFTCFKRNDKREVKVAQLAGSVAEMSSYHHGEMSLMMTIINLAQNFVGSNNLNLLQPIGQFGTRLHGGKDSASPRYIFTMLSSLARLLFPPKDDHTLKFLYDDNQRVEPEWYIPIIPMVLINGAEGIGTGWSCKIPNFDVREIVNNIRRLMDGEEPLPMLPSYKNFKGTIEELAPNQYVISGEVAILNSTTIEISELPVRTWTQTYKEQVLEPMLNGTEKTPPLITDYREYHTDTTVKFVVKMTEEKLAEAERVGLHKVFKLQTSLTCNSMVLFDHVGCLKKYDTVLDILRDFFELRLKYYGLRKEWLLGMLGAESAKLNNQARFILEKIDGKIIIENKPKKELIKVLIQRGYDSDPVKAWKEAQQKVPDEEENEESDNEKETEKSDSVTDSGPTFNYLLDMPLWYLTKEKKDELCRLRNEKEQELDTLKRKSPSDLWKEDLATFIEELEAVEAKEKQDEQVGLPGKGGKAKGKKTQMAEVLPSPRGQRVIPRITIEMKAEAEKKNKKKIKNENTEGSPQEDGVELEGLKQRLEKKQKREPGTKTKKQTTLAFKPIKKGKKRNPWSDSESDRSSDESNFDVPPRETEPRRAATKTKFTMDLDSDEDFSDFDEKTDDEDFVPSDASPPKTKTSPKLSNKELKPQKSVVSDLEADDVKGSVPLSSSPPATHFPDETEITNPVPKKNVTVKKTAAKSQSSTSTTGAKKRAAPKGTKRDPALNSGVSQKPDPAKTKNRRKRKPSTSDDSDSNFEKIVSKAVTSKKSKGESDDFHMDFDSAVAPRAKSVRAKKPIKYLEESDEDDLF

Usually IC50 stands for the point on the concentration scale where inhibition reaches its midpoint. `CN1c2ccc(NCc3ccc(-c4noc(CCCCCCC(=O)NO)n4)cc3)cc2C(=O)N2CCc3c([nH]c4ccc(O)cc34)C21` (configuration not stated): the Activity stood at 22.59% in the test with HCT-116 [1], 16.73% with HCT-116 [4] and 2.68% in the test on HCT-116 [5]. The inhibition result in test [2], in test [3] and in test [6] was “Active” in each case. Besides, at Histone deacetylase 8, the 50% inhibitory concentration (IC50) was found to be 2.5 µM.
